# High-throughput results (PubChem)
# E-sel inducer: induces E-selectin expression in human endothelial cells | P16581 | HUVEC E-selectin immunofluorescence imaging; normalized: neutral wells 0, TNF-alpha wells 100 | activation, % at 7.58 µM | 0.37% of 260,000 active;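 active means mean E-selectin-positive cell signal at least 10% of the positive control, reached in at least 60% of replicates, without over 20% cell loss; inconclusive means no rule given, readout overlaps actives, possibly toxicity-flagged; inactive means the rest, including those meeting only one limit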
# Target sequence (P16581 whole entry, looked up): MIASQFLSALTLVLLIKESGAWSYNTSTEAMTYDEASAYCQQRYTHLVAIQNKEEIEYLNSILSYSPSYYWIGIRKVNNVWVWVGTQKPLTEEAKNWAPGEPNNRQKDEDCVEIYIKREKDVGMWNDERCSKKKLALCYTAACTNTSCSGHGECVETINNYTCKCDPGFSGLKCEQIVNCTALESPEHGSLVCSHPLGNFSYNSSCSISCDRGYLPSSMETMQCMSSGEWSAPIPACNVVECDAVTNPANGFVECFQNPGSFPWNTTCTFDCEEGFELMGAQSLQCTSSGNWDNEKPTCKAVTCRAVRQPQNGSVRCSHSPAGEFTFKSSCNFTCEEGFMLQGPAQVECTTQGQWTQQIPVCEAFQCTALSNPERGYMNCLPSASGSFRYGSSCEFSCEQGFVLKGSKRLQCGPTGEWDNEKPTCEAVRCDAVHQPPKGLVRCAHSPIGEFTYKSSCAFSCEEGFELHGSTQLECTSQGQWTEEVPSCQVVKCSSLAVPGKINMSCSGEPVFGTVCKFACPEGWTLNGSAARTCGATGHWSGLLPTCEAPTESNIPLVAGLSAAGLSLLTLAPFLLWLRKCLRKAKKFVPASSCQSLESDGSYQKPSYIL
#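 Read-out: % PE-positive cells | Test system: HUVEC | Doses: One compound dose added by pin transfer | Buffer or medium: EGM-2 over gelatin coat | Signal: Immunofluorescence imaging | Benchmarks: TNF-alpha, DMSO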
# DENV2 CPE: DENV2-induced cell death inhibition; DENV2-infected cells, cytopathic effect rescue, plate reader; CPE inhibition, % at 9.99 µM; 1.7% of 350,000 active; in the data active means CPE inhibition above about 20%, passing the limit was not always enough; inconclusive means no clear call, values can overlap the other calls; tested in BHK-21 cells
# SIRT5 inh: sirtuin-5 (human) deacylase inhibition | Q9NXA8 | Purified SirT5, succinyl-peptide AMC, trypsin-coupled fluorescence | inhibition, % at 15 µM | 1.1% of 330,000 active | AID 652115; in the data active means inhibition above about 15%; inconclusive means no clear call, values can overlap the other calls
# Hits are given with their value; n = inactive; u = inconclusive; x = no result shown. Rows were chosen to be rich in hits. Some 2.9% of all compounds tested hit in one or more screens of this group.
SMILES,E-sel inducer,DENV2 CPE,SIRT5 inh
CCS(=O)(=O)NCC[C@@H]1CC[C@@H](NS(=O)(=O)c2ccccc2C)[C@H](CO)O1,n,50,n
Nc1ccc(N2C(=O)c3ccccc3C2=O)c(Cl)c1,n,39,n
COCCN(C[C@H]1[C@H](c2ccccc2)[C@H](CO)N1C(C)=O)C(=O)c1ccncc1,n,25.3,n
NNC(=O)C1CC1(c1ccccc1)c1ccccc1 (stereo not drawn),n,n,n
Cc1noc(C)c1NC(=O)Nc1ccc2c(c1)CC(=O)N([C@@H](C)CO)C[C@H](C)[C@@H](CN(C)S(=O)(=O)c1ccccc1)O2,49,n,n
C[C@@H]1CN([C@@H](C)CO)C(=O)c2cc(NC(=O)CCC(F)(F)F)ccc2O[C@@H]1CN(C)Cc1ccc2c(c1)OCO2,n,29,n
CCOc1ccccc1NC(=S)N(CCC(C)C)C1CCN(C(C)=O)CC1,n,n,18.5
COc1ccc(S(=O)(=O)N(C)C[C@H]2OCCCC[C@@H](C)Oc3ccc(NC(=O)Nc4ccc(F)cc4)cc3C(=O)N([C@H](C)CO)C[C@H]2C)cc1,n,n,16.2
CN(C)/C=C/C(=O)c1ccc(S(=O)c2ccccc2)cc1 (stereo not drawn),x,n,n
COc1ccc(NC(=O)CN(C)C(=O)c2cc3c(cc2Cl)N2CCCCCC2=NS3(=O)=O)cc1,n,n,n
COc1ccccc1OCCN(C#N)c1nc(N(C)C)nc(N(C)C)n1,n,n,n
CC(Oc1cc(F)ccc1[N+](=O)[O-])C(=O)Nc1ccc(S(=O)(=O)N2CCCC2)cc1 (stereo not drawn),n,n,n
O=C(N[C@@H]1CC[C@@H](CCNS(=O)(=O)c2cccc(Cl)c2)O[C@H]1CO)c1ccccc1,n,77,n
CCOc1ccc(NC(=O)c2ccc(NC(=O)c3ccc(CN4CCOCC4)cc3)cc2)cc1,n,n,n
CO[C@H]1CN(C)C(=O)c2ccc(NC(=O)c3cc(C)on3)cc2OC[C@@H](C)N(C)C[C@@H]1C,n,20.9,n
Cc1ccc(S(=O)(=O)N(C)C[C@H]2Oc3ccc(N(C)C)cc3C(=O)N([C@H](C)CO)C[C@@H]2C)cc1,n,n,n
C[C@H](CO)N1C[C@H](C)[C@H](CN(C)Cc2ccc(C(F)(F)F)cc2)Oc2ccc(NC(=O)Nc3ccc(C(F)(F)F)cc3)cc2CC1=O,n,63,n
COc1ccc(OC)c(C(=O)CCCC(=O)c2cc(OC)ccc2OC)c1,n,n,n
COc1ccc(CCNC(=O)CSC2=NS(=O)(=O)c3ccccc3N2)cc1OC,x,82,n
CCOc1ccc(OCCC(=O)OCC(=O)Nc2ccc(C)c(S(=O)(=O)N3CCCCC3)c2)cc1,x,x,n
CN(C)C(=O)c1cc(C(=O)c2ccc(F)cc2F)c[nH]1,n,n,n
O=S1(=O)CC(N2CCCCC2)CN1Cc1ccccc1 (stereo not drawn),n,n,n
COc1cc2c(c(OC)c1OC)[C@@]1(c3ccccc3)CCCCC[C@H]1[C@@H]2NC(=O)C(F)(F)F,n,n,n
COc1ccc(C)cc1NC(=O)c1cnc2scc(C)n2c1=O,n,u,n
COc1ccc(-c2ccc3c(c2)[C@@H]2[C@@H](CCN2S(=O)(=O)c2ccc(F)cc2)[C@H](CO)N3C)cc1,n,n,16
SMILES,E-sel inducer,DENV2 CPE,SIRT5 inh
CCN1CCN(c2ncnc3c2cnn3-c2ccccc2)CC1,n,n,n
Cn1c(=O)c([N+](=O)[O-])c(-n2ccnc2)c2ccccc21,n,n,n
CCS(=O)(=O)N1CC(=O)N2[C@H](CO)[C@H](c3ccc(C4=CCCC4)cc3)[C@@H]2C1,n,n,n
Cc1ccc(CNC(=O)C(CC(C)C)OC(=O)c2ccco2)cc1 (stereo not drawn),n,30,n
C[C@@H]1CCCCO[C@@H](CN(C)S(=O)(=O)c2ccc(Cl)cc2)[C@@H](C)CN([C@H](C)CO)C(=O)c2cc(NC(=O)c3ccccc3)ccc2O1,n,n,n
O=C(c1cc(C2CC2)nn1-c1ccccc1)N1CCN(Cc2ccc(Cl)cc2)CC1,x,n,n
C[C@H](CO)N1C[C@H](C)[C@@H](CN(C)S(=O)(=O)c2cccs2)Oc2c(NC(=O)Nc3ccccc3)cccc2C1=O,n,x,x
O=[N+]([O-])c1ccc2c(c1)nc1n2CCN(C2CCCCC2)C1,n,n,n
COc1ccc(S(=O)(=O)Nc2ccc3c(c2)C(=O)N([C@@H](C)CO)C[C@@H](C)[C@H](CN(C)Cc2ccc(Oc4ccccc4)cc2)O3)cc1,n,n,25
COc1ccc2c3c([nH]c2c1)[C@@H](CO)N(C(=O)C1CCOCC1)CC31CCN(S(C)(=O)=O)CC1,n,n,n
O=C(O)c1ccc(Sc2ccccn2)c([N+](=O)[O-])c1,x,n,n
CCNc1nc(Cl)nc(-c2cn(-c3ccccc3)c3ccccc23)n1,n,n,n
O=C(O)c1ccc(/C=N/NC(=O)c2cc3c(ccc4ccccc43)o2)cc1,n,n,n
COc1ccccc1-c1ccc2c(c1)O[C@H](CN(C)S(=O)(=O)c1ccccc1)[C@@H](C)CN([C@H](C)CO)S2(=O)=O,n,n,n
O=C(/C=C/c1ccc([N+](=O)[O-])cc1)OCC(=O)c1ccc[nH]1,n,n,23
O=C(C1CCCC1)N1CC[C@H]2[C@H](CO)Nc3ccc(C#Cc4ccc(F)cc4)cc3[C@H]21,x,n,n
O=C(c1ccc(Cl)c(NC2=NC3CS(=O)(=O)CC3S2)c1)N1CCN(c2ccccc2)CC1 (stereo not drawn),x,n,n
O=C(/C=C/c1ccccc1)Nc1cccc(S(=O)(=O)Nc2ccccc2F)c1,n,n,25
COc1ccccc1C#Cc1cnc2c(c1)C(=O)N([C@H](C)CO)C[C@@H](C)[C@H](CN(C)C(C)=O)O2,n,n,n
CCn1ncc(Br)c1C(=O)Nc1ccc(OC(F)(F)F)cc1,n,n,n
COc1ccc(NC(=O)N(C)C[C@H]2Oc3ccc(NC(=O)c4ccncc4)cc3CC(=O)N([C@@H](C)CO)C[C@@H]2C)cc1,n,n,n
CC12CCC(=O)N1C(C(=O)NNC(=O)COc1ccccc1Cl)CS2 (stereo not drawn),n,n,n
COC(=O)[C@]1(C)N[C@H](CN(C)C(=O)Nc2ccccc2)[C@@H]2C(=O)N(C)C(=O)[C@@H]21,x,n,n
Cc1ccc(NC(=O)CCCSc2nc3ccccc3[nH]2)cc1,x,n,n
CCC(=O)N1CC[C@@H]2[C@H](CO)Nc3ccc(C#Cc4ccc(OC)cc4)cc3[C@@H]21,n,u,17
